Calls of active or inactive are those of the source. The rule behind the calls is not given here.
Legend:
RAW264.7 [1] = test: Anti-inflammatory activity in mouse RAW264.7 cells assessed as LPS-induced nitric oxide production level at 50 uM pre-incubated for 2 hrs before LPS stimulation for 24 hrs by Griess assay relative to untreated control; type: functional
Outline: (§1)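 Cells pretreated with compound at various concentrations for 2 h, then LPS 0.5 µg/mL added for 24 h; nitrite in medium read with Griess reagent; means ± SD of triplicates.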

[2] = Cytotoxicity against mouse RAW264.7 cells assessed as cell viability at 50 uM incubated for 24 hrs by Alamar-Blue assay; type: cell-based; settings: read-out: Activity
RAW264.7 [3] = test: Anti-inflammatory activity in mouse RAW264.7 cells assessed as reduction in LPS-induced nitric oxide production level pre-incubated for 2 hrs before LPS stimulation for 24 hrs by Griess assay relative to untreated control; type: functional, cell-based; outline: as §1
RAW264.7 [4] = test: Inhibition of LPS-induced IL-6 mRNA expression in mouse RAW264.7 cells at 10 uM pre-incubated for 2 hrs before LPS stimulation for 24 hrs by qRT-PCR method; type: functional, cell-based
Outline: (§2)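 Cells in 6-well plates pretreated (1, 10, 50 µM; BAY 11-7082 10 µM reference) 2 h before LPS 0.5 µg/mL for 24 h; IL-1b and IL-6 mRNA by qRT-PCR against GAPDH; mean ± SD of three experiments in triplicate.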

RAW264.7 [5] = test: Anti-inflammatory activity in mouse RAW264.7 cells assessed as LPS-induced nitric oxide production level at 10 uM pre-incubated for 2 hrs before LPS stimulation for 24 hrs by Griess assay relative to untreated control; type: functional; outline: as §1
RAW264.7 [6] = test: Inhibition of LPS-induced IL-1beta mRNA expression in mouse RAW264.7 cells at 10 uM pre-incubated for 2 hrs before LPS stimulation for 24 hrs by qRT-PCR method; type: functional, cell-based; outline: as §2
RAW264.7 [7] = test: Inhibition of LPS-induced iNOS mRNA expression in mouse RAW264.7 cells at 10 uM pre-incubated for 2 hrs before LPS stimulation for 24 hrs by qRT-PCR method; type: functional, cell-based
Outline: (§3)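 Cells pretreated with compound or 10 µM BAY 11-7082 for 2 h, then LPS 0.5 µg/mL for 24 h; total RNA extracted, iNOS mRNA by qRT-PCR normalised to GAPDH.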

RAW264.7 [8] = test: Inhibition of LPS-induced IL-6 protein expression in mouse RAW264.7 cells at 1 to 50 uM pre-incubated for 2 hrs before LPS stimulation for 24 hrs by ELISA
[9] = target: MAP kinase p38 (Mus musculus) (UniProt P47811+O08911+Q9WUI1+Q9Z1B7); test: Inhibition of LPS-induced p38 MAPK phosphorylation in mouse RAW264.7 cells at 1 to 50 uM pre-incubated for 2 hrs before LPS stimulation for 30 min by Western blotting method
[10] = target: RAC-alpha serine/threonine-protein kinase (Mus musculus) (UniProt P31750); test: Inhibition of LPS-induced AKT phosphorylation in mouse RAW264.7 cells at 1 to 50 uM pre-incubated for 30 mins before LPS stimulation for 30 mins by Western blotting method
Sequence of RAC-alpha serine/threonine-protein kinase (Mus musculus) (P31750 whole entry): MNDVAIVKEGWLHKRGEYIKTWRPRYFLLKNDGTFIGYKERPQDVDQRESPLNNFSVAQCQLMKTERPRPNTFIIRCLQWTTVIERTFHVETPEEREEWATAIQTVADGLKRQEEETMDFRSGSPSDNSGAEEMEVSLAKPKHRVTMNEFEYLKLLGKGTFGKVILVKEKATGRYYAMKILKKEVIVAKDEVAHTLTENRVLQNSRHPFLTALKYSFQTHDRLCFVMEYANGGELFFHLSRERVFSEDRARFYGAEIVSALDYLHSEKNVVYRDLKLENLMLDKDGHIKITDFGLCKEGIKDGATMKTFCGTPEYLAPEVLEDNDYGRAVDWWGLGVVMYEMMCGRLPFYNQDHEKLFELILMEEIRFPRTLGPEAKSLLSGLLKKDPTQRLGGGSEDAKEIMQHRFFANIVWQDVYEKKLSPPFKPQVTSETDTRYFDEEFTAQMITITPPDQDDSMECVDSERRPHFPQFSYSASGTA

RAW264.7 [11] = test: Inhibition of LPS-induced IL-1beta mRNA expression in mouse RAW264.7 cells pre-incubated for 2 hrs before LPS stimulation for 24 hrs by qRT-PCR method; type: functional, cell-based; outline: as §2
JNK1/JNK2 (Mus musculus) = JNK1/JNK2 (Mus musculus) (UniProt Q91Y86+Q9WTU6); test: Inhibition of LPS-induced JNK1/2 MAPK phosphorylation in mouse RAW264.7 cells at 1 to 50 uM pre-incubated for 2 hrs before LPS stimulation for 30 mins by Western blotting method
Sequence of JNK1/JNK2 (Mus musculus) (Q91Y86 whole entry, looked up): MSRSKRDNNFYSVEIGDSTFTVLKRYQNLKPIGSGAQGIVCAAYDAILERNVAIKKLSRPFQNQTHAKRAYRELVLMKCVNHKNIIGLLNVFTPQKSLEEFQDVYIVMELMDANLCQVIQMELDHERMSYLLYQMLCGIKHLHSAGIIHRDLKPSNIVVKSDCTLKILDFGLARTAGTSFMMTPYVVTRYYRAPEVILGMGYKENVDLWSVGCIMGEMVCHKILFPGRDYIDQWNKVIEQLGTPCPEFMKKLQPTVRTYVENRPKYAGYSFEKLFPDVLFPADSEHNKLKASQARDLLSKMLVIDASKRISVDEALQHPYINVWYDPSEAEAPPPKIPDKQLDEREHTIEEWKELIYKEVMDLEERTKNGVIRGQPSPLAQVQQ
Sequence of JNK1/JNK2 (Mus musculus) (Q9WTU6 whole entry, looked up): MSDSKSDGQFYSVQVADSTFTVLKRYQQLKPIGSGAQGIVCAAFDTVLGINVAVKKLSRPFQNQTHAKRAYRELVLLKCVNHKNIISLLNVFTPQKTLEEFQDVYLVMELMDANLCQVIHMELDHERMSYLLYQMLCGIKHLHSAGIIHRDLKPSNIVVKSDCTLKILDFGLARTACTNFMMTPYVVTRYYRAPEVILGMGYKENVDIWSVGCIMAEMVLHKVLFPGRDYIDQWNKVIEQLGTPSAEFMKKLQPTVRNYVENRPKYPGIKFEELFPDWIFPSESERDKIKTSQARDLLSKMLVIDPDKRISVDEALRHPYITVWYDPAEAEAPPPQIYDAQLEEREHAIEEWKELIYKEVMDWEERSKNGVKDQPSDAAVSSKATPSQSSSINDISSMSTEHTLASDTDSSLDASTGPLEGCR

[12] = target: T1, NF-kappa-B inhibitor alpha (Mus musculus) (UniProt Q9Z1E3); test: Inhibition of LPS-induced IkappaB-alpha phosphorylation in mouse RAW264.7 cells at 1 to 50 uM pre-incubated before LPS stimulation for 5 mins by Western blotting method
T1 sequence (whole entry): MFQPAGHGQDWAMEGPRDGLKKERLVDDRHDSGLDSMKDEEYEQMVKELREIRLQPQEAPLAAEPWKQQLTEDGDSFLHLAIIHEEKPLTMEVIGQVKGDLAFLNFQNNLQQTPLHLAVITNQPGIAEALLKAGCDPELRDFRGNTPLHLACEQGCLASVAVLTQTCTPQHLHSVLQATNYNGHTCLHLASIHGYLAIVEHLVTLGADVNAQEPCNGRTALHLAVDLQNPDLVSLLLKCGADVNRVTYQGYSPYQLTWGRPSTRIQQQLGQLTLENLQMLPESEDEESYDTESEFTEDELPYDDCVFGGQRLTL

RAW264.7 [13] = test: Inhibition of LPS-induced iNOS mRNA expression in mouse RAW264.7 cells pre-incubated for 2 hrs before LPS stimulation for 24 hrs by qRT-PCR method; type: functional, cell-based; outline: as §3
[14] = target: Mitogen-activated protein kinase 1 and 3 (ERK2 and ERK1) (Mus musculus) (UniProt P63085+Q63844); test: Inhibition of LPS-induced ERK1/2 MAPK phosphorylation in mouse RAW264.7 cells at 1 to 50 uM pre-incubated for 2 hrs before LPS stimulation for 30 mins by Western blotting method
Sequence of Mitogen-activated protein kinase 1 and 3 (ERK2 and ERK1) (Mus musculus) (P63085 whole entry, looked up): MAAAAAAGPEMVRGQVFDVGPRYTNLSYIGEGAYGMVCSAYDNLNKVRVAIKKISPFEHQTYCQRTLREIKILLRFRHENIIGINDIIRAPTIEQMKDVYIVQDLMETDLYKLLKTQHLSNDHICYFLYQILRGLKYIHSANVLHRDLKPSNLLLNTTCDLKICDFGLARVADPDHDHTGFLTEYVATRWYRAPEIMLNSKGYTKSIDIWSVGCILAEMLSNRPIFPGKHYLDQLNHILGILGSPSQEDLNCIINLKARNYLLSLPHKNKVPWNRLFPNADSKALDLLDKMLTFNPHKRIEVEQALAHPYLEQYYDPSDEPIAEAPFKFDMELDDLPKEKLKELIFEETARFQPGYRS
Sequence of Mitogen-activated protein kinase 1 and 3 (ERK2 and ERK1) (Mus musculus) (Q63844 whole entry, looked up): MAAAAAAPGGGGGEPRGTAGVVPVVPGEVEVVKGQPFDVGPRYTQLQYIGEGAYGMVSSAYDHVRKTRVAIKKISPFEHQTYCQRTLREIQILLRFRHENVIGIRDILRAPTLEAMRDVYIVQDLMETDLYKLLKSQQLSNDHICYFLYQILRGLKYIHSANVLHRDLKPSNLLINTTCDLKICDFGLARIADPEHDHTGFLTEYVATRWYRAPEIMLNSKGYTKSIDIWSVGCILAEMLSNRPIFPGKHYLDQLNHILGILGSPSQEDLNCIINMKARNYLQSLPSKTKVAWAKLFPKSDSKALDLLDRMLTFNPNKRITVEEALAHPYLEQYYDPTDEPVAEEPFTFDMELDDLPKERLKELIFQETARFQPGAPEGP

RAW264.7 [15] = test: Inhibition of LPS-induced iNOS protein expression in mouse RAW264.7 cells pre-incubated for 2 hrs before LPS stimulation for 24 hrs by Western blotting method; type: functional, cell-based
Outline: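 Cells in 6-well plates pretreated (1, 10, 50 µM; BAY 11-7082 10 µM) for 2 h, LPS 0.5 µg/mL 24 h; lysates immunoblotted with anti-iNOS, GAPDH loading control.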

RAW264.7 [16] = test: Inhibition of LPS-induced IL-6 mRNA expression in mouse RAW264.7 cells pre-incubated for 2 hrs before LPS stimulation for 24 hrs by qRT-PCR method; type: functional, cell-based; outline: as §2
[17] = target: T1, NF-kappa-B inhibitor alpha (Mus musculus); test: Inhibition of LPS-induced IkappaB-alpha degradation in mouse RAW264.7 cells at 1 to 50 uM pre-incubated before LPS stimulation for 5 mins by Western blotting method

SMILES | Activity (RAW264.7 [1]) | viability at 24 h, 50 µM [2] | also measured
CCN(CC)C(=O)c1cc2cc(OC)c(OC)cc2c2cc(OC)c(OC)cc12 | 39.8% | 94.7% | IC50 (RAW264.7 [3]): 20.3 µM
COC(=O)/C(=C/c1ccc2c(c1)OCO2)c1ccc(OC)c(OC)c1 | 109.2% | 88% | –
COc1ccc(/C=C(/C(=O)O)c2ccc(OC)c(OC)c2)cc1OC | 64.3% | 121% | –
COc1ccc(/C(=C\c2ccc3c(c2)OCO3)C(=O)O)cc1OC | 86% | 123% | –
COC(=O)/C(=C\c1ccc(OC)c(OC)c1)c1ccc(OC)c(OC)c1 | 98.7% | 91.1% | –
COC(=O)c1cc2cc(OC)ccc2c2cc(OC)c(OC)cc12 | 48.8% | 99.3% | –
COc1ccc(/C=C(\C(=O)O)c2ccc(OC)c(OC)c2)cc1OC | 120.7% | 106% | –
Cc1ccc(S(=O)(=O)/C=C/C#N)cc1 | – | – | inhibition (RAW264.7 [4]): Active; Activity (RAW264.7 [5]): 1.2%; inhibition (RAW264.7 [6]): Active; inhibition (RAW264.7 [7]): Active
COC(=O)c1cc2cc(OC)c(OC)cc2c2cc(OC)c(OC)cc12 | 45.3% | 101% | –
COc1cc2cc(C#N)c3cc(OC)c(OC)cc3c2cc1OC | 108.8% | 102% | –
COc1ccc(/C=C(\C#N)c2ccc(OC)c(OC)c2)cc1OC | 46.7% | 96.7% | –
COC(=O)c1cc2cc(OC)c(OC)cc2c2cc(OC)ccc12 | 83% | 99.7% | –
COc1cc2c(C(=O)O)cc3cc4c(cc3c2cc1OC)OCO4 | 53.1% | 107% | –
COC(=O)/C(=C\c1ccc2c(c1)OCO2)c1ccc(OC)c(OC)c1 | 79% | 56.1% | –
COC(=O)/C(=C/c1ccc(OC)c(OC)c1)c1ccc(OC)c(OC)c1 | 3.9% | 114% | inhibition (RAW264.7 [8]): Active; inhibition [9]: Active; inhibition [10]: Active; inhibition (RAW264.7 [11]): Dose-dependent effect; IC50 (RAW264.7 [3]): 5.05 µM; inhibition (JNK1/JNK2 (Mus musculus)): inactive; inhibition [12]: Active; inhibition (RAW264.7 [13]): Dose-dependent effect; inhibition [14]: inactive; inhibition (RAW264.7 [15]): Dose-dependent effect; inhibition (RAW264.7 [16]): Dose-dependent effect; inhibition [17]: Active
COc1cc2cc(C(=O)O)c3cc(OC)c(OC)cc3c2cc1OC | 78.2% | 101% | –
COC(=O)c1cc2cc3c(cc2c2cc(OC)c(OC)cc12)OCO3 | 75% | 101% | –
COC(=O)/C(=C/c1cccc(OC)c1)c1ccc(OC)c(OC)c1 | 84.6% | 76.5% | –
COc1ccc(/C(=C/c2ccc3c(c2)OCO3)C(=O)O)cc1OC | 106.9% | 103% | –
CCN(CC)C(=O)/C(=C/c1ccc(OC)c(OC)c1)c1ccc(OC)c(OC)c1 | 92.7% | 111% | –
COC(=O)/C(=C/c1ccc(OC)c(OC)c1)c1ccc(OC)cc1 | 45.5% | 66.7% | IC50 (RAW264.7 [3]): 37.3 µM
